PMC6247064 (Cancer Science, 2018)
Converted amounts (≈) assume the structure as drawn. “And” between values parts separate entries of the source, which are not always exact repeats. Identical values can stand only once. Like-named read-outs stand apart in the source and are kept apart here.

Legend:
[1] = tested on: advanced solid tumors; test: Phase 1 study: antitumor activity by RECIST version 1.1; assay type: in vivo, human
Summary of the method: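 Adults with advanced solid tumors received the test compound at 80 or 105 mg/m2 by IV infusion on day 1 of each 14-day cycle. Tumors were measured by CT or MRI and scored with RECIST 1.1. Best overall response was the best response recorded from the start of treatment until disease progression. Patients counted if they had baseline and post-baseline tumor measurements.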

[2] = tested on: advanced solid tumors; settings: cited from earlier work
[3] = Phase 1 study: noncompartmental plasma pharmacokinetics; assay type: in vivo, human; settings: for C av,72 (average plasma concentration over 72 h): geometric mean (CV%)
Summary of the method: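 The test compound was given as a 1-h IV infusion at 80 or 105 mg/m2 every 14 days. Plasma levels were measured by validated LC/MS/MS and analysed noncompartmentally. C av,72 is the mean plasma concentration over 72 h after infusion. Accumulation ratio is cycle 2 day 1 AUC(0-24) divided by cycle 1 day 1 AUC(0-24). Values are geometric means.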

[4] = tested on: BRCA wild-type recurrent high-grade serous ovarian cancer; settings: phase 2, 8 of 28 women, intention-to-treat population; cited from earlier work
[5] = tested on: Calu-6 xenograft; settings: cited from earlier work

COc1cccc(OCCCN)c1-c1cc(Nc2cnc(C#N)cn2)n[nH]1 [Prexasertib]
Maximum tumor shrinkage from baseline, individual patients with esophageal SCC ([1]; 80 mg/m^2, two patients with BOR of stable disease): 20% and 13%
BOR progressive disease ([1]; 80 mg/m^2 group, 2 of 6 patients): 33.3%
BOR stable disease ([1]; 80 mg/m^2 group, 4 of 6 patients): 66.7%
BOR progressive disease ([1]; 105 mg/m^2 group, 1 of 5 evaluable patients): 20.0%
BOR stable disease ([1]; 105 mg/m^2 group, 4 of 5 evaluable patients): 80.0%
Complete response or partial response ([1]; all patients): No patients in the study had a complete response or partial response
Best overall response of stable disease ([1]; patients with baseline and post-baseline tumor measurements, both doses): 8 of 11
Best overall response of stable disease ([2]; US phase 1, 15 of 45 patients): 33%
Partial response ([2]; US phase 1, 45 patients, Two patients (SCC of the anus, SCC of the head and neck)): 4%
Recommended prexasertib dose ([2]; US phase 1, administered once every 14 days): 105 mg/m^2
Patients with tumor shrinkage ([2]; phase 1 trial in non-Japanese patients): 10 of 34
C av,72 (average plasma concentration over 72 h) ([3]; 80 mg/m^2 1-h IV infusion, Cycle 1, day 1, N 6): 23.1 (22) ng/mL
C av,72 (average plasma concentration over 72 h) ([3]; 80 mg/m^2 1-h IV infusion, Cycle 2, day 1, N 4): 24.8 (16) ng/mL
C av,72 (average plasma concentration over 72 h) ([3]; 105 mg/m^2 1-h IV infusion, Cycle 1, day 1, N 6): 30.0 (13) ng/mL
C av,72 (average plasma concentration over 72 h) ([3]; 105 mg/m^2 1-h IV infusion, Cycle 2, day 1, N 3): 31.5 (22) ng/mL
Intercycle accumulation between cycle 1 and cycle 2 ([3]; both treatment groups): no intercycle accumulation
Partial responses [4]: 29%
IC50 derived from the single-agent Calu-6 xenograft model ([5]; plasma concentration): 0.0141 µg/mL (≈ 0.0386 µM)
Median AUC(0-72) predicted to achieve the maximal tumor response ([5]; predicted from Calu-6 xenograft PK/pharmacodynamic model, monotherapy): 1896 ng·h/mL
